Data set [1] in a line: Intrinsic clearance in Beagle dog hepatocytes assessed per million cells at 5 uM incubated for 3 hrs by LC-MS analysis. The data set is classed as ADME, cell-based, Canis lupus familiaris, Hepatocyte. The following applies: read-out: CLH. In a few lines:
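Cryopreserved Beagle dog hepatocytes in suspension with compound at 5 μM (final, from 10 mM DMSO stock). Sampled at 0, 15, 60, 90 and 180 min, ACN-precipitated and analysed by LC-MS. Duplicates; 7-ethoxycoumarin as positive control, hepatocyte-free medium as negative control. CLint given per 10^6 cells, mean ± SEM (n = 2).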

The nature of data set [2]: Clearance in C57BL/6J mouse plasma at 25 mg/kg, po administered as single dose by mass spectrometry based UHPLC analysis. Format: ADME, organism-based. In a few lines:
(§1)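 One oral dose of 25 mg/kg to female C57BL/6J mice. Plasma and brain concentrations followed over time, n = 3 per time point (mean).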

Data set [3] has as its system Rattus norvegicus. In words: In vivo inhibition of PI3Kalpha Sprague-Dawley rat assessed as increase in plasma insulin concentration at 5 mg/kg, po measured after 8 hrs by ELISA. Format: functional, organism-based. In a few lines:
(§2)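 Male Sprague Dawley rats dosed orally at 5 mg/kg; plasma insulin and glucose followed over time against vehicle, n = 3, mean ± SEM.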

The test system of data set [4] is Mus musculus. In words: Protection against Tsc1-GFAP knockout induced mortality in Balb/c mouse assessed as increase in survival rate at 50 mg/kg, po administered twice daily. Format: functional, organism-based. The gist of the method: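 Tsc1GFAPCKO mice (conditional Tsc1 inactivation mainly in glia) dosed orally starting at P21, at 10 mg/kg or 50 mg/kg bid (n = 10 and 7). Survival recorded to P90, with censoring at P90. Compared with vehicle and everolimus by log-rank test.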

Data set [5] in a line: AUC (0 to 8 hrs) in male Sprague-Dawley rat plasma at 5 mg/kg, po. The data set is classed as ADME, organism-based. Also noted: time < 8 hr, route oral, dose 5 mg/kg. In a few lines: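 Male Sprague Dawley rats, single oral dose of 5 mg/kg. Plasma and brain concentrations measured over 8 h, n = 3, mean ± SEM; AUC0−8 computed from the time course.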
Data set [6] is described as follows: Toxicity in Tsc1-GFAP knockout Balb/c mouse assessed as change in body weight at 10 to 50 mg/kg, po administered as single dose. The data set is classed as organism-based. To be noted: in vivo, dose 10-50 mg/kg.
Data set [7] in a line: Metabolic stability in Beagle dog hepatocytes assessed as parent compound remaining at 5 uM incubated for 3 hrs by LC-MS analysis. The data set is classed as ADME, cell-based, Canis lupus familiaris, Hepatocyte. To be noted: read-out: Stabilty. The gist of the method: (§3)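 Cryopreserved primary hepatocytes in suspension (CD-1 mouse, Sprague-Dawley rat, Beagle dog, human). Compound diluted from 10 mM DMSO stock to 5 μM final. Sampled at 0, 15, 60, 90 and 180 min, protein precipitated with ACN plus internal standard, supernatant analysed by LC−MS. Run in duplicate. 7-ethoxycoumarin as positive control. Hepatocyte-free medium incubations as negative control.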

A short description of data set [8]: Cmax in C57BL/6J mouse brain at 25 mg/kg, po administered as single dose by mass spectrometry based UHPLC analysis. Format: ADME, organism-based. Further details: route oral, dose 25 mg/kg. In a few lines: as §1
The nature of data set [9]: Tmax in C57BL/6J mouse plasma at 10 mg/kg, po administered once a day for 4 consecutive days by mass spectrometry based UHPLC analysis. The following applies: time 4 day. The data set is classed as ADME, organism-based. In a few lines: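 Female C57BL/6J mice dosed orally at 10 mg/kg in 20% Captisol, either once or once daily for 4 days with sampling after the last dose on day 4. Plasma and brain concentrations followed over time. Tmax taken from at least 3 time points.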

Data set [10] can be described thus: Clearance in C57BL/6J mouse plasma at 10 mg/kg, po administered as single dose by mass spectrometry based UHPLC analysis. Format: ADME, organism-based. The gist of the method: (§4)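 Female C57BL/6J mice, one oral dose of 10 mg/kg in 20% Captisol; plasma and brain levels over time, n = 3 per time point (mean).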
The nature of data set [11]: Metabolic stability in CD1 mouse hepatocytes assessed as parent compound remaining at 5 uM incubated for 3 hrs by LC-MS analysis. Format: ADME, cell-based, Hepatocyte. To be noted: read-out: Stabilty. In a few lines:
as §3

Data set [12] concerns Rattus norvegicus. Nature of the data set: In vivo inhibition of PI3Kalpha Sprague-Dawley rat assessed as increase in plasma glucose concentration at 5 mg/kg, po measured after 8 hrs by glucoseoxidase-peroxide coupled colorimetric assay. Format: functional, organism-based. In a few lines: as §2
Data set [13] can be described thus: Clearance in C57BL/6J mouse plasma at 10 mg/kg, po administered once a day for 4 consecutive days by mass spectrometry based UHPLC analysis. To be noted: time 4 day. The data set is classed as ADME, organism-based. The gist of the method:
(§5)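 Female C57BL/6J mice given 10 mg/kg p.o. in 20% Captisol once daily for 4 consecutive days. Plasma and brain sampled after the final dose on day 4, n = 3 per time point.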

The test system of data set [14] is Mus musculus. Nature of the data set: In vivo inhibition of mTORC1 signalling in C57BL/6J mouse brain assessed as reduction in RPS6 phosphorylation at S235/236 residue at 25 mg/kg, po incubated for 30 mins by Western blot analysis. The data set is classed as functional, organism-based. The gist of the method:
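Female C57BL/6J mice dosed at 25 mg/kg p.o.; cortex collected 30 min later and lysed. Equal protein run on SDS-PAGE and western blotted for pS6(Ser235/236), pPKB(Ser473) and α-tubulin, detected by HRP secondary antibodies and ECL. Signal expressed as % of control cortex, n = 3, mean ± SEM, unpaired t-test.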

Data set [15] is described as follows: AUC (0 to 8 hrs) in C57BL/6J mouse brain at 10 mg/kg, po administered as single dose by mass spectrometry based UHPLC analysis. The data set is classed as ADME, organism-based. Also noted: time < 8 hr, route oral, dose 10 mg/kg. The gist of the method:
as §4

Data set [16] can be described thus: Cmax in C57BL/6J mouse plasma at 10 mg/kg, po administered as single dose by mass spectrometry based UHPLC analysis. The data set is classed as ADME, organism-based. Also noted: route oral, dose 10 mg/kg. The gist of the method:
as §4

A short description of data set [17]: Cmax in C57BL/6J mouse plasma at 10 mg/kg, po administered once a day for 4 consecutive days by mass spectrometry based UHPLC analysis. Format: ADME, organism-based. Also noted: route oral, dose 10 mg/kg, time 4 day. The gist of the method:
as §5

Data set [18] in a line: Elimination half life in C57BL/6J mouse plasma at 10 mg/kg, po administered as single dose by mass spectrometry based UHPLC analysis. The data set is classed as ADME, organism-based. To be noted: read-out: beta t1/2 (converted). The gist of the method: as §4

One compound from ChEMBL document CHEMBL4715860 (J Med Chem, 2020) can be followed below.

Activity calls are given as the source filed them. The rule behind the calls is not given here.

For `C[C@@H]1COCCN1c1nc(-c2cnc(N)cc2C(F)F)nc(N2[C@H](C)COC[C@@H]2C)n1`, the hepatocyte CLint at 5 µM in data set [1] amounted to 1.8 µL/min/1e6 cells. Moreover, the apparent clearance CL/F is 40.5 mL/min/kg in [2], 56.6 mL/min/kg in data set [10] and 64.9 mL/min/kg in data set [13]. Also, the inhibition result in the data set on Rattus norvegicus [3] and with Rattus norvegicus [12] was “inactive” throughout. Further, the outcome in the data set with Mus musculus [4] was Active. Moreover, the area under the curve AUC(0-t) at 8 h in [5] is 2430 ng·h/mL; in data set [15] it was 4650 ng·h/mL. In [6], the Activity result is “Non-Toxic”. The remaining at 3 h, 5 µM in [7] was determined as 75.6%; in [11], 48.4%. The highest concentration (Cmax) in data set [8] stood at 3340 ng/mL; in data set [16], 1100 ng/mL; in [17], 947 ng/mL. For the same compound, the time of peak concentration (Tmax) in data set [9] was found to be 0.5 h. Further, the inhibition entry with Mus musculus [14] was “Active”. Besides, the half-life in data set [18] is 3 h.
